ChEMBL document CHEMBL4219193, “Synthesis, biological evaluation and molecular docking study of 1-amino-2-aroylnaphthalenes against prostate cancer” (Bioorg Med Chem Lett, 2018)
Calls of active or inactive are those of the source.

Legend:
Type in all cases: cell-based
[1] = biological target: RAC-gamma serine/threonine-protein kinase (Homo sapiens) (UniProt Q9Y243); test: Inhibition of AKT3 phosphorylation in human PC3 cells at 14 uM after 12 to 24 hrs by Western blot analysis
Summary of the method: (§1)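 Immunoblotting of PC-3 lysates for procaspase 8, procaspase 9 and phosphorylated Akt1, 2 and 3 after treatment at 14 µM, with samples collected at different time points.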

[2] = biological target: RAC-beta serine/threonine-protein kinase (Homo sapiens) (UniProt P31751); test: Inhibition of AKT2 phosphorylation in human PC3 cells at 14 uM after 12 to 24 hrs by Western blot analysis; summary of the method: as §1
Chain of RAC-beta serine/threonine-protein kinase (Homo sapiens) (P31751 whole entry): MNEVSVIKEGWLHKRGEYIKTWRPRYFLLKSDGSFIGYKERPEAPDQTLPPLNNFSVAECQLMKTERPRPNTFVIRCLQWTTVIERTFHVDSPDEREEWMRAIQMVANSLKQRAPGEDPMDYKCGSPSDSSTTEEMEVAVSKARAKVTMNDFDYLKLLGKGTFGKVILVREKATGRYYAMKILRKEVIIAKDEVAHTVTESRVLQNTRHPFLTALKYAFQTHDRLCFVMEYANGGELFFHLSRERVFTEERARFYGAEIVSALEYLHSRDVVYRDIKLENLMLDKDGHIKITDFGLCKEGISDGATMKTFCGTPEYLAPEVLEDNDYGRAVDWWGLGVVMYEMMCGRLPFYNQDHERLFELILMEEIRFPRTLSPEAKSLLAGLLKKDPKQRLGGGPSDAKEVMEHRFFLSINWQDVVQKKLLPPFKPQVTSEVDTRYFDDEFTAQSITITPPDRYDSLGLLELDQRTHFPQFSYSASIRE

[3] = biological target: RAC-alpha serine/threonine-protein kinase (Homo sapiens) (UniProt P31749); test: Inhibition of AKT1 phosphorylation in human PC3 cells at 14 uM after 12 to 24 hrs by Western blot analysis; summary of the method: as §1
Chain of RAC-alpha serine/threonine-protein kinase (Homo sapiens) (P31749 whole entry): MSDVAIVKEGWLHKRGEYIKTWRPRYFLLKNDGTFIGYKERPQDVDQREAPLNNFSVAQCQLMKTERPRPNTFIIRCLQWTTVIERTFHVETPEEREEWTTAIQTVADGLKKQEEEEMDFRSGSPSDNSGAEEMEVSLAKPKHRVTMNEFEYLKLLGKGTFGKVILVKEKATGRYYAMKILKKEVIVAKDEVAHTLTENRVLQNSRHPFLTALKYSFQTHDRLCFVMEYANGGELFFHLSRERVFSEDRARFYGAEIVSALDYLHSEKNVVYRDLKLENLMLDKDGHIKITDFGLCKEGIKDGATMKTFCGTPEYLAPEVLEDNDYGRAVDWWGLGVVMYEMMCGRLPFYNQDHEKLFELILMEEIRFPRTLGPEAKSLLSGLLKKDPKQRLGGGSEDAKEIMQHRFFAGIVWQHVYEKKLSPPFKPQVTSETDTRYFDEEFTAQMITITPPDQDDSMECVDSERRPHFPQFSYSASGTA

Measured: inhibition

Chain of RAC-gamma serine/threonine-protein kinase (Homo sapiens) (Q9Y243 whole entry): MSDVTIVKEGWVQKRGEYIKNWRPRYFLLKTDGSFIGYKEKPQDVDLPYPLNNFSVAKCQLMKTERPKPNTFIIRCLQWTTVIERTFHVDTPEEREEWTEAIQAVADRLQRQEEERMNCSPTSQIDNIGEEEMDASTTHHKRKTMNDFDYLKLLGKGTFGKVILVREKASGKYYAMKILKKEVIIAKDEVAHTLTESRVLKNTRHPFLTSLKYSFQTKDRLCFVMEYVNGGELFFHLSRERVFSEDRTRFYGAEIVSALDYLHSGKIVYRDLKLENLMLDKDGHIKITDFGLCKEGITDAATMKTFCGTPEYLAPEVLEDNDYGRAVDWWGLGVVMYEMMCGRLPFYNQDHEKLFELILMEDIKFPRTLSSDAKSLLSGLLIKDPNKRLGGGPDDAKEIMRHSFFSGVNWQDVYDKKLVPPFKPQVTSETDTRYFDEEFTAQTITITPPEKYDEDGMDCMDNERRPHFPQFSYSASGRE

CSc1c(C(=O)c2ccc(Br)cc2)c(N)c2ccccc2c1C#N
active: all assays above
